Activity calls are given as the source filed them. The rule behind the calls is not given here.
Experiments:
[1] = system: CHO-TAX 5-6; test: Ratio of IC50 for paclitaxel-resistant CHO-TAX 5-6 cells to IC50 for CHO cells; assay type: functional, Cricetulus griseus
Method in brief: (§1)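 Each ratio is the IC50 in the resistant line divided by the IC50 in its parental line (CHO for CHO-TAX 5-6 and CHO-VV 3-2; CEM for CEM-VLB).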

[2] = system: CHO-VV 3-2; test: Antiproliferative activity against colchicine and vinblastine-resistant CHO-VV 3-2 cells after 48 hrs by SRB assay; assay type: functional, cell-based; details: Cricetulus griseus, CHO-VV 3-2, 48 h
Method in brief: (§2)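 Adherent cells were seeded per line (e.g. HT-29 5000, M21 3500, MCF7 7500, CHO and CHO-VV 3-2 and CHO-TAX 5-6 1000 cells/well) and grown 24 h at 37 °C, 5% CO₂. DMSO-solubilized drug was diluted in medium and added at 1000–0.98 nM for 48 h. Cells were fixed with cold 10% TCA and stained with 0.1% sulforhodamine B, with absorbance read at 530–565 nm.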

[3] = system: CHO-VV 3-2; test: Ratio of IC50 for colchicine and vinblastine-resistant CHO-VV 3-2 cells to IC50 for CHO cells; assay type: functional, Cricetulus griseus; method in brief: as §1
[4] = Antiproliferative activity against human multidrug-resistant CEM/VLB cells after 48 hrs by SRB assay; assay type: functional
[5] = system: CCRF-CEM; test: Ratio of IC50 for human multidrug-resistant CEM/VLB cells to IC50 for human CEM cells; assay type: functional; method in brief: as §1
[6] = system: M21; test: Cell cycle arrest in human M21 cells assessed as accumulation at G0/G1 phase at 5 times IC50 after 24 hrs using propidium iodide staining by flow cytometric analysis (reference value: 61%); assay type: functional
Method in brief: (§3)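 Cells were trypsinized, fixed in ice-cold ethanol, treated with RNase, and stained with propidium iodide (1 mg/mL stock) for 1 h on ice. Cell-cycle distribution was measured by flow cytometry.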

[7] = system: M21; test: Cell cycle arrest in human M21 cells assessed as accumulation at S phase at 5 times IC50 after 24 hrs using propidium iodide staining by flow cytometric analysis (reference value: 30%); assay type: functional; method in brief: as §3
[8] = system: M21; test: Cell cycle arrest in human M21 cells assessed as accumulation at G2/M phase at 5 times IC50 after 24 hrs using propidium iodide staining by flow cytometric analysis (reference value: 9%); assay type: functional; method in brief: as §3
[9] = system: MDA-MB-231; test: Displacement of N,N'-ethylenebis(iodoacetamide) from beta-tubulin colchicine-binding site in human MDA-MB-231 cells at 1000 times IC50 preincubated for 2 hrs before N,N'-ethylenebis(iodoacetamide) addition measured after 1.5 hrs by chemiluminescence assay; assay type: cell-based
Method in brief: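 EBI (100, final) was added for 1.5 h at 37 °C with drug present; control was 0.5% DMSO. Sonicated lysates (20 µg protein) were run on 10% SDS-PAGE and blotted with anti-β-tubulin TUB 2.1. The β-tubulin–EBI adduct was scored by ECL.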

[10] = system: M21; test: Disruption of cytoskeleton microtubule structure of human M21 cells at 5 times IC50 after 16 hrs by indirect immunofluorescence assay; assay type: functional, cell-based
Method in brief: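 Cells were fixed in 3.7% formaldehyde, permeabilized with saponin, and stained with anti-β-tubulin TUB 2.1, Alexa-488 anti-mouse secondary and DAPI. Fluorescence microscopy was used for imaging.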

[11] = Toxicity against fertilized chicken embryo assessed as mortality at 3 ug, iv by CAM assay; assay type: organism-based, Gallus gallus; details: in vivo, read-out: Activity
Method in brief: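 HT-1080 fibrosarcoma cells (3.5 × 10⁵ cells/egg) grafted onto the chorioallantoic membrane of fertilized chicken eggs (10 days preincubation). On day 11, drug in DMSO diluted into excipient (ethanol:cremophor:PBS 6.25:6.25:87.5) given iv at 3 µg per egg. Chick mortality recorded over 7-day tumor growth period. Untreated eggs as negative controls and for normalization. Cumulative results from two independent experiments, 10–12 eggs each.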

[12] = system: HT-1080; test: Antitumor activity against human HT1080 cells xenografted in chicken chorioallantoic membrane assessed as inhibition of tumor growth at 3 ug, iv measured on day 17 by CAM assay; assay type: functional
Method in brief: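 Fertilized chicken eggs were incubated 10 days, then 3.5 × 10⁵ HT-1080 cells/egg were applied to the exposed chorioallantoic membrane. On day 11, drug was given iv in DMSO diluted in excipient (ethanol:cremophor:PBS 6.25:6.25:87.5). Read-out was tumor wet weight as % of untreated eggs, plus chick mortality. Data were pooled from two independent experiments of 10–12 eggs each.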

[13] = system: HT-29; test: Antiproliferative activity against human HT-29 cells after 48 hrs by SRB assay; assay type: functional, cell-based; details: HT-29, 48 h; method in brief: as §2
[14] = system: M21; test: Antiproliferative activity against human M21 cells after 48 hrs by SRB assay; assay type: functional, cell-based; details: M21, 48 h; method in brief: as §2
[15] = system: MCF7; test: Antiproliferative activity against human MCF7 cells after 48 hrs by SRB assay; assay type: functional, cell-based; details: MCF7, 48 h; method in brief: as §2
[16] = system: K562; test: Antiproliferative activity against human K562 after 48 hrs by SRB assay; assay type: functional, cell-based; details: K562, 48 h
[17] = system: L1210; test: Antiproliferative activity against mouse L1210 after 48 hrs by SRB assay; assay type: functional, cell-based; details: L1210, 48 h
[18] = system: DU-145; test: Antiproliferative activity against human DU145 after 48 hrs by SRB assay; assay type: functional, cell-based; details: DU-145, 48 h
[19] = system: HT-1080; test: Antiproliferative activity against human HT1080 after 48 hrs by SRB assay; assay type: functional, cell-based; details: HT-1080, 48 h; method in brief: as §2
[20] = system: MDA-MB-231; test: Antiproliferative activity against human MDA-MB-231 after 48 hrs by SRB assay; assay type: functional, cell-based; details: MDA-MB-231, 48 h
[21] = system: SK-OV-3; test: Antiproliferative activity against human SKOV3 after 48 hrs by SRB assay; assay type: functional, cell-based; details: SK-OV-3, 48 h; method in brief: as §2
[22] = system: CCRF-CEM; test: Antiproliferative activity against human CEM after 48 hrs by SRB assay; assay type: functional, cell-based
[23] = system: CHO-TAX 5-6; test: Antiproliferative activity against paclitaxel-resistant CHO-TAX 5-6 cells after 48 hrs by SRB assay; assay type: functional, cell-based; details: Cricetulus griseus, CHO-TAX 5-6, 48 h; method in brief: as §2
[24] = Antiproliferative activity against mouse B16F0 after 48 hrs by SRB assay
[25] = Antiproliferative activity against mouse P388D1 after 48 hrs by SRB assay; details: P388D1, 48 h
[26] = system: CHO; test: Antiproliferative activity against Chinese hamster CHO after 48 hrs by SRB assay; details: Cricetulus griseus

| Structure (SMILES) | Ratio IC50 [1] | IC50 [2] [nM] | Ratio IC50 [3] | IC50 [4] [nM] | Ratio IC50 [5] | Activity [6] [%] | Activity [7] [%] | Activity [8] [%] | Activity [9] | Activity [10] | mortality [11] [%] | IC50 [13] [nM] | IC50 [14] [nM] | IC50 [15] [nM] | IC50 [16] [nM] | IC50 [17] [nM] | IC50 [18] [nM] | IC50 [19] [nM] | IC50 [20] [nM] | IC50 [21] [nM] | also measured |
| --- | --- | --- | --- | --- | --- | --- | --- | --- | --- | --- | --- | --- | --- | --- | --- | --- | --- | --- | --- | --- | --- |
| O=C1NCCN1c1ccc(S(=O)(=O)Nc2cccc(Br)c2)cc1 | 0.3 | 270 | 1.1 | 250 | 2.3 | 2 | 20 | 78 | Active | Active | 24 | 77 | 59 | 100 | 87 | 99 | 340 | 170 | 290 | 170 | growth inhibition (GI) [12]: 19%; IC50 [22]: 110 nM; IC50 [23]: 76 nM; IC50 [24]: 270 nM; IC50 [25]: 90 nM; IC50 [26]: 250 nM |
| COc1cccc(NS(=O)(=O)c2ccc(N3CCNC3=O)cc2)c1 | 0.61 | 450 | 1.4 | 700 | 2.7 | 10 | 29 | 61 | Active | Active | 16 | 120 | 65 | 120 | 230 | 240 | 650 | 200 | 730 | 240 | growth inhibition (GI) [12]: 41%; IC50 [22]: 260 nM; IC50 [23]: 200 nM; IC50 [24]: 370 nM; IC50 [25]: 250 nM; IC50 [26]: 330 nM |
| O=C1NCCN1c1ccc(S(=O)(=O)Nc2cccc(Cl)c2)cc1 | 0.6 | 150 | 1.6 | 170 | 2.2 | 5 | 33 | 62 | Active | Active | 8 | 55 | 25 | 79 | 69 | 77 | 230 | 68 | 200 | 70 | inhibition [12]: inactive; IC50 [22]: 77 nM; IC50 [23]: 58 nM; IC50 [24]: 190 nM; IC50 [25]: 78 nM; IC50 [26]: 96 nM |
| COc1cc(NS(=O)(=O)c2ccc(N3CCNC3=O)cc2)cc(OC)c1 | 0.67 | 690 | 2.1 | 1010 | 5.9 | 13 | 28 | 59 | Active | Active | 13 | 78 | 60 | 170 | 110 | 110 | 700 | 150 | 340 | 170 | growth inhibition (GI) [12]: 31%; IC50 [22]: 170 nM; IC50 [23]: 220 nM; IC50 [24]: 280 nM; IC50 [25]: 200 nM; IC50 [26]: 330 nM |
| COc1cc(NS(=O)(=O)c2ccc(N3CCNC3=O)cc2)cc(OC)c1OC | 0.89 | > 250 | >1.3 | > 250 | >11 | 12 | 12 | 74 | Active | Active | 40 | 21 | 13 | 18 | 19 | 21 | 51 | 17 | 45 | 22 | growth inhibition (GI) [12]: 25%; IC50 [22]: 23 nM; IC50 [23]: 170 nM; IC50 [24]: 58 nM; IC50 [25]: 38 nM; IC50 [26]: 190 nM |
| CCc1cccc(NS(=O)(=O)c2ccc(N3CCNC3=O)cc2)c1 | 0.61 | 250 | 1.1 | 450 | 2.3 | 0 | 5 | 95 | Active | Active | 11 | 110 | 82 | 130 | 230 | 200 | 730 | 200 | 1410 | 230 | growth inhibition (GI) [12]: 45%; IC50 [22]: 200 nM; IC50 [23]: 140 nM; IC50 [24]: 270 nM; IC50 [25]: 250 nM; IC50 [26]: 230 nM |
| O=C1NCCN1c1ccc(S(=O)(=O)Nc2ccc3[nH]ccc3c2)cc1 | 0.49 | 1860 | 1.4 | 4840 | 12 | 27 | 22 | 51 | Active | Active | 8 | 130 | 87 | 170 | 340 | 260 | 1370 | 230 | 3600 | 280 | inhibition [12]: inactive; IC50 [22]: 410 nM; IC50 [23]: 640 nM; IC50 [24]: 770 nM; IC50 [25]: 520 nM; IC50 [26]: 1310 nM |
| Cc1cc(C)cc(NS(=O)(=O)c2ccc(N3CCNC3=O)cc2)c1 | 0.57 | 250 | 1.2 | 400 | 2.4 | 1 | 21 | 78 | Active | Active | 8 | 82 | 63 | 100 | 110 | 110 | 430 | 150 | 1220 | 190 | inhibition [12]: inactive; IC50 [22]: 170 nM; IC50 [23]: 120 nM; IC50 [24]: 260 nM; IC50 [25]: 210 nM; IC50 [26]: 210 nM |

Source: ChEMBL document CHEMBL1909507, “Substituted phenyl 4-(2-oxoimidazolidin-1-yl)benzenesulfonamides as antimitotics. Antiproliferative, antiangiogenic and antitumoral activity, and quantitative structure-activity relationships” (Eur J Med Chem, 2011)
